Source: PubChem BioAssay (several laboratories)
KCC2 mod – KCC2 (human) Cl- transport modulation. KCC2 cells, thallium flux FluoZin-2 fluorescence. B-score of Tl+ flux slope (higher = more flux/activation; lower = inhibition) at 10 µM. hit rate 2.2% among 190,000;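 active means thallium flux slope and its plate-corrected score both differing from the plate sample mean at a set confidence after two filtering rounds, in either direction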;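 further: slope of fluorescence scaled to starting intensity during 10 to 20 s after thallium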
PKD1 inh – blocks activity of human protein kinase D1 | hit rate 0.056% among 200,000 | AID 797 | inhibition, % (concentration not given with the values) | PKD1 kinase fluorescence polarization assay; in the data active means inhibition above about 50%
Target sequence (Q15139 whole entry, looked up): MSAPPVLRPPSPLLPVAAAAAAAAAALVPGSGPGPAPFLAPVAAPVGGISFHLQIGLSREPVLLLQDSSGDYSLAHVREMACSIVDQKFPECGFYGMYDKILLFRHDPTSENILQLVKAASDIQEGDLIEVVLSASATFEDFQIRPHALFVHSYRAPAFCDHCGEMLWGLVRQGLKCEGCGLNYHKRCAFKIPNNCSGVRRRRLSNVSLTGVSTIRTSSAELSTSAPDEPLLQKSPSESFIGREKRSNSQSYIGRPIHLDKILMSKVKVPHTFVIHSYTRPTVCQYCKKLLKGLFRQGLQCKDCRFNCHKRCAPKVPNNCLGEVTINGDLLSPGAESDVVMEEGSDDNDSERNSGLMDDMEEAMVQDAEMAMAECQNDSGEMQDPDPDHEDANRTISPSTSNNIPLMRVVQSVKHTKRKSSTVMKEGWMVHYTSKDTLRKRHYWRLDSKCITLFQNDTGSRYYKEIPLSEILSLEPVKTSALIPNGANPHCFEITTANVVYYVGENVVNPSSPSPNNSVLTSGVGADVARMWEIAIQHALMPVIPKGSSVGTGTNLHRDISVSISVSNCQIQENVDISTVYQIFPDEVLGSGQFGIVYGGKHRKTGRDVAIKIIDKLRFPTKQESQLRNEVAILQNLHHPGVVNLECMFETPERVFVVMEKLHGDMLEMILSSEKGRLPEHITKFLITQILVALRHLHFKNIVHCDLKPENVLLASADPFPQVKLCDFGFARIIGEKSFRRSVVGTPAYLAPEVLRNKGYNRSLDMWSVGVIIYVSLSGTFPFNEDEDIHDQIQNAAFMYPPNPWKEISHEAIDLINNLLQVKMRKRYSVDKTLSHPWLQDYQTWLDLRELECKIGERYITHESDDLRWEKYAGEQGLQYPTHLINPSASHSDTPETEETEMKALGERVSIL
ROMK mod – modulators of human ROMK potassium channel; P48048; Tet-inducible ROMK, thallium flux fluorescence; actives lie on both sides; B-score at 10 µM; hit rate 2% among 130,000; AID 1918;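 active means signal ratio slope over the read window, or its plate-corrected B-score, at least 3 SD from the plate mean, either direction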;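 further: B-score of the F/F0 ratio slope over 7 to 12 s after thallium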
Arbovirus inh – antivirals against arbovirus infection; arbovirus infection cell-based antiviral screen; inhibition, % at 10 µM; hit rate 0.37% among 200,000; in the data active means inhibition above about 30%
Calpain2 inh – calpain II (pig) inhibition; purified calpain II, fluorogenic peptide substrate, 30 min; inhibition, % at 16 µM; hit rate 0.37% among 220,000; AID 1236;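 active means inhibition above about 50%, limit read from the data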
Mdm2 ligase inh – Mdm2 E3 ligase (human) inhibition; Q00987; cell-based MDM2 ubiquitination luciferase reporter, 2 h; 0 = plate control, 100 = twice control, blank-subtracted; signal enhancement, % at 5 µM; hit rate 0.11% among 210,000; AID 1230;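 active means signal enhancement of 30% or more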;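 further: luminescence tracks abundance of the self-degrading MDM2-luciferase fusion protein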
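Test system: stable mammalian line carrying autodegrading MDM2–luciferase fusion reporter; quantity: 2000 cells in each well; times: 4 h cell settling then 2 h compound exposure, 37 °C; detection: luminescence with SteadyLite reagent, 15 min at room temperature; evaluation: percent signal gain over controls, blank-subtracted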
KCC2 secondary – KCC2 (human) modulation, secondary assay | hit rate 15% among 3,700 | AID 1713 | shares compounds with KCC2 mod | normalised thallium flux (F/F0 slope) at 10 µM | HEK293-KCC2, thallium flux, FluoZin2 fluorescence; active compounds read high;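 active means thallium flux slope above the same plate's solvent-only control mean plus 3 SD; inconclusive means the two replicate wells disagree; inactive means no significant difference from solvent-only control wells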
KCC2 bumet counter – thallium flux persisting under bumetanide in KCC2 cells, counter-screen secondary assay. shares compounds with KCC2 mod. HEK293-KCC2 + bumetanide/ouabain, thallium flux FluoZin2; active compounds read high. normalized thallium flux at 10 µM. hit rate 49% among 3,700. AID 1714;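 active means thallium entry rate above the same plate's blocked-transporter control wells by more than 3 SD; inconclusive means the two repeat wells disagree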;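 further: raw slope of fluorescence over initial fluorescence between 10 and 20 s after thallium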
KCC2 sec2 – KCC2 (human) modulation, second secondary assay; HEK293-KCC2, thallium flux FluoZin2 fluorescence; actives lie on both sides; F/F0 rise rate, 10–20 s post-thallium; AID 1715; normalized thallium flux at 10 µM; hit rate 23% among 3,700; shares compounds with KCC2 mod;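 active means thallium flux slope more than 3 SD above or below the plate's solvent-only control mean, mostly below; inconclusive means the two repeat wells disagreed; inactive means no significant shift from solvent-only controls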
HEK counter1 – parental HEK flux effect, counter-screen; shares compounds with KCC2 mod; HEK293 parental cells, thallium flux FluoZin2, ouabain; baseline-ratio fluorescence slope, 10–20 s after thallium; thallium flux rate (normalised fluorescence) at 10 µM; hit rate 46% among 3,700; AID 1716;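 active means thallium flux rate significantly above the same plate's solvent-only control wells, beyond their mean plus 3 SD; inconclusive means the two replicate wells gave conflicting results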
KCC2 retest ouab – KCC2 (human) modulation, ouabain retest; shares compounds with KCC2 mod; HEK293-KCC2, thallium flux FluoZin2 fluorescence; bidirectional: low = inhibitor, high = activator; raw Tl+ flux slope (below DMSO = inhibition, above = activation) at 10 µM; hit rate 48% among 3,700;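 active means thallium flux slope beyond 3 SD from same-plate DMSO control mean in most replicates, usually higher, sometimes lower; inconclusive means repeat tests gave conflicting results; inactive means no significant difference from controls in most replicates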;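 further: slope of initial-normalized fluorescence between seconds 10 and 20 after thallium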
HEK293 Tl flux2 – counter-screen for KCC2 modulators: effect in parental HEK293 cells; thallium flux slope at 10 µM; thallium flux FluoZin-2 fluorescence slope; shares compounds with KCC2 mod; hit rate 33% among 3,700;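 active means thallium flux slope above the same plate's solvent-control mean plus 3 SD in both duplicate wells; inconclusive means duplicate wells that disagreed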;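 further: run without ouabain in cells lacking the KCC2 cotransporter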
Numbers stand for hits; i = inactive; ? = inconclusive; nt = not tested or not shown. Compounds with a hit are over-represented: about 3.7% of the library has one in this group of screens.

SMILES	KCC2 mod	PKD1 inh	ROMK mod	Arbovirus inh	Calpain2 inh	Mdm2 ligase inh	KCC2 secondary	KCC2 bumet counter	KCC2 sec2	HEK counter1	KCC2 retest ouab	HEK293 Tl flux2
COCCN(C(=O)CNC(=O)c1cccs1)C(C(=O)NC1CCCCC1)c1ccco1 (stereo unspecified)	nt	i	i	i	i	i	i	i	i	i	i	i
CN(C)S(=O)(=O)c1cc(NC(=O)CNCCN2CCOCC2)ccc1Cl	i	nt	nt	nt	i	i	nt	nt	nt	nt	nt	nt
COc1ccc(CNC(=O)CN(C(=O)c2cc3sccc3n2C)C2CCCC2)cc1	i	i	nt	i	i	i	nt	nt	nt	nt	nt	nt
CCN(CC)S(=O)(=O)c1cccc(-c2nnc(SC(C)C(=O)NCCC3=CCCCC3)o2)c1 (stereo unspecified)	-2.43	i	i	i	i	i	i	i	i	i	i	i
CCCCC(=O)NCCNC(=O)c1cc(OCC(F)(F)F)ccc1OCC(F)(F)F	nt	i	i	i	i	i	nt	nt	nt	nt	nt	nt
CCN(CC)S(=O)(=O)c1ccc(Cl)c(OC)c1	nt	i	i	i	i	i	i	i	i	i	i	i
O=C(NCCOc1ccc(F)cc1)c1ccccc1SCc1ccccc1	-5.4	i	nt	i	i	i	i	?	0.019	0.0059	0.012	i
CC(CC(=O)O)n1nnc2ccccc21 (stereo unspecified)	i	nt	nt	nt	i	i	nt	nt	nt	nt	nt	nt
CCCC(=O)Nc1nc2ccc(OCC)cc2s1	i	i	nt	i	i	i	nt	nt	nt	nt	nt	nt
COc1cc(OC)c(NC(=O)C(=O)CC(=O)c2ccc(C)cc2C)cc1Cl	16	i	i	i	i	i	i	0.046	i	0.019	i	0.012
COc1ccc(Cn2c(=S)[nH]c3ccccc32)cc1	11	i	i	i	i	i	i	0.0099	i	0.013	?	0.012
Cc1ccc([N+](=O)[O-])c(C(=O)N/N=C/c2cccs2)c1	4.5	nt	i	nt	i	i	i	0.014	i	0.011	i	0.014
C/C(N)=C(/C#N)C(=O)CSc1nc2ccccc2c(=O)n1Cc1ccc(F)cc1	95.1	nt	nt	nt	i	i	?	0.0708	0.0526	0.0641	0.0614	0.0565
CCc1ccc(OCCNC(=O)c2ccccc2SCc2ccc(F)cc2)cc1	-8.8	i	i	i	i	i	i	i	0.023	i	0.013	i
CCc1cc2ccc(C)cc2nc1SCC(=O)Nc1cc(C)on1	nt	i	nt	i	i	i	nt	nt	nt	nt	nt	nt
COc1ccc(NS(=O)(=O)c2ccc(O)c(C(=O)OCC(=O)Nc3ccc4c(c3)OCCO4)c2)cc1	i	i	i	i	i	i	nt	nt	nt	nt	nt	nt
Cc1oc(C(=O)O)cc1CSc1nnc(-c2ccccc2)n1C	i	i	i	i	i	i	nt	nt	nt	nt	nt	nt
CCC(=O)Nc1nnc(-c2ccco2)o1	i	i	nt	i	i	i	nt	nt	nt	nt	nt	nt
N#CCCn1cc(/C=C/C(=O)O)c(-c2ccc(F)cc2)n1	i	i	i	i	i	i	nt	nt	nt	nt	nt	nt
Cc1cccc(C(=O)NC(=S)Nc2ccc(S(=O)(=O)N(C)c3ccccc3)cc2)c1	2.5	i	nt	i	i	i	i	0.014	i	i	0.026	0.012
O=C(NC(=S)Nc1ccc2c(c1)OCCO2)c1ccco1	99.9	nt	nt	nt	i	i	0.0228	0.0995	i	0.0834	0.0702	0.0425
O=C(Nc1ccc(N2CCOCC2)c(Cl)c1)c1cccnc1	i	i	i	i	i	i	nt	nt	nt	nt	nt	nt
COc1ccc2[nH]c3c(NCCN4CCCCC4)ncnc3c2c1	-5.2	i	nt	i	i	i	i	i	i	i	i	i
Cc1ccc2[nH]c3c(c2c1)CCCC3=O	i	i	nt	i	i	i	nt	nt	nt	nt	nt	nt
Cc1ccccc1C(=O)Nn1cnc2ccccc2c1=O	i	i	i	i	i	i	nt	nt	nt	nt	nt	nt
SMILES	KCC2 mod	PKD1 inh	ROMK mod	Arbovirus inh	Calpain2 inh	Mdm2 ligase inh	KCC2 secondary	KCC2 bumet counter	KCC2 sec2	HEK counter1	KCC2 retest ouab	HEK293 Tl flux2
Nc1ccc(Cl)cc1/C(=N/O)c1ccccc1	i	i	i	i	i	i	nt	nt	nt	nt	nt	nt
CSc1ccc(NC(=O)NCCN2CCc3ccccc3C2)cc1	-3.89	i	nt	i	i	i	i	i	0.0249	i	i	i
S=c1nccc(-c2cccs2)[nH]1	i	i	i	i	i	i	nt	nt	nt	nt	nt	nt
O=C(NC(=S)Nc1ccc2c(c1)OCCO2)c1ccc(F)cc1Cl	16	i	i	i	i	i	i	0.022	i	0.012	?	i
Cc1[nH]c(=O)c(C#N)c2c1CCCC2	i	i	nt	i	i	i	nt	nt	nt	nt	nt	nt
COCCNC(=O)c1cc(Br)ccc1Cl	-4.5	i	i	i	i	i	i	0.035	i	0.019	i	?
Cc1ccccc1N1CC(O)(c2ccccc2)[N+]2=C1SCC2 (stereo unspecified)	i	i	nt	i	i	i	nt	nt	nt	nt	nt	nt
O=C(NC(=S)Nc1ccc2oc(=O)ccc2c1)c1ccco1	22	nt	nt	nt	i	i	i	0.049	0.044	0.03	0.046	0.029
Cn1cccc1Cc1nnc(SCC(=O)Nc2ccc(F)cc2)n1-c1ccc(F)cc1	i	i	nt	i	i	i	nt	nt	nt	nt	nt	nt
Cc1c(Cc2ccccc2)c(=O)oc2cc(OCc3ccc(C(=O)O)cc3)ccc12	-4.2	i	i	i	i	i	i	i	i	0.0063	?	i
Cc1onc(-c2c(Cl)cccc2Cl)c1C(=O)N=C(N)N1CCOCC1	nt	nt	nt	nt	i	i	nt	nt	nt	nt	nt	nt
O=C(O)c1ccc(C[n+]2c(-c3ccccc3)csc2Nc2ccccc2)cc1	-3.6	i	i	i	i	i	i	?	i	i	0.016	i
O=C(O)Cc1csc(-c2cccc(F)c2)n1	i	i	i	i	i	i	nt	nt	nt	nt	nt	nt
CCOc1ccc2nc(NC(=S)N(C)C)sc2c1	nt	i	i	i	i	i	0.018	0.13	i	0.047	0.057	0.02
CN(C)c1ccc(C(C#N)c2ccccc2)nn1 (stereo unspecified)	i	i	i	i	i	i	nt	nt	nt	nt	nt	nt
Cc1ccc(OCC(=O)NNC(=O)C(=O)N2CCCC2)c(C)c1	4.3	i	i	i	i	i	i	0.013	i	0.013	?	0.015
